Screens: PubChem, several laboratories
This is a sample that favours compounds with a hit; in the whole collection about 2.9% have one here.
VIM-2 inhibitor = blocks Pseudomonas aeruginosa VIM-2 metallo-beta-lactamase; 290,000 tested, 0.89% active; inhibition, % at 5.6 µM; purified VIM-2, nitrocefin hydrolysis, epi-absorbance fluorescence;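 active = inhibition above the mean of all tested compounds plus 3 SD, cutoff set per screening run, cut at about 7.5% in these data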;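 also: red hydrolysis product quenches plate fluorescence so inhibitors raise well fluorescence; 0% = enzyme with DMSO and 100% = DMSO without enzyme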
NALP3 yeast inh = NALP3 inhibition in yeast; Yeast reconstituted NLRP3/ASC/caspase-1, beta-gal luminescence, 24 h; inhibition, % at 10 µM; 330,000 tested, 0.39% active; AID 2825;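 active = inhibition of 50% or more; inactive = inhibition below 50%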;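 also: plate controls were induced DMSO wells for no effect and uninduced yeast grown without galactose for full effect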
SUMO Mot1 rescue = blocks SUMOylation pathway, rescuing yeast Mot1-301 growth | S. cerevisiae Mot1-301 growth rescue, ATP luminescence, 38.5C; percent above DMSO median, 100 means doubled | growth rescue, % at 18.8 µM | 320,000 tested, 1% active | AID 2716;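 active = every valid replicate shows activation above 250% relative to neutral control wells; inactive = the rest, any valid replicate at or below 250%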;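 also: OY570 slx delta 5 strain wells were the positive control but not used for scaling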
PolyA inhibitor = blocks polyadenylation in yeast reporter cells; AID 1875; 300,000 tested, 0.02% active; activity score, % at 12 µM; S. cerevisiae SKY197-pL101 polyadenylation reporter, beta-gal luminescence; efflux-impaired pdr1/pdr3 knockout yeast; score 100 = 6 SD above DMSO;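 active = lowest replicate activity score at least 50, where 100 means six control SD above control mean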;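 also: yeast exposed to compound for 9 h at 30 °C; higher score means more reporter readthrough which indicates perturbed polyadenylation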
NALP1 inh = inhibitors of NALP1 inflammasome in yeast | S. cerevisiae NALP1/ASC/caspase-1 growth, X-gal OD620, 72 h | inhibition, % at 10 µM | 280,000 tested, 0.61% active | AID 2071; in the data active = inhibition mostly above about 24%, no sharp cut-off; inactive = mostly below about 32%
IMP-1 inhibitor = blocks Pseudomonas aeruginosa IMP-1 metallo-beta-lactamase. 290,000 tested, 0.45% active. purified IMP-1, nitrocefin hydrolysis, epi-absorbance fluorescence. inhibition, % at 5.6 µM. AID 1556;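 active = inhibition above the mean plus 3 SD of all compounds in the same screening run, cut at about 4.5% in these data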;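 also: 0% = IMP-1 with DMSO and 100% = DMSO wells lacking enzyme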
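Assay system: purified IMP-1; Quantity: IMP-1 0.2 nM before substrate addition; Medium: HEPES buffer pH 7.1 with ZnSO4 and Brij 35; Incubation: 15 min enzyme–compound preincubation, then 25 min nitrocefin reaction, 25 °C; Signal: fluorescence quenching readout, ex 480/em 530 nm; Controls: DMSO with and without IMP-1; Repeats: singlicate testing.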
* = called active by the depositor; u = inconclusive; x = no result given.

SMILES	VIM-2 inhibitor	NALP3 yeast inh	SUMO Mot1 rescue	PolyA inhibitor	NALP1 inh	IMP-1 inhibitor
Clc1ccc(Sc2ccc(/C=N/n3cnnc3)o2)cc1	-4	11	34	-26	31	-2
Cc1nn(S(=O)(=O)c2ccccc2)c(C)c1S(=O)(=O)N1CCC(C)CC1	-2	19	-13	-7	9	-4
CCCOC(=O)c1cc(=O)[nH]c2ccccc12	0	21	-18	2	6	4.5*
N#Cc1ccsc1NC(=O)CCN1C(=O)C2CCCCC2C1=O (stereo not drawn)	x	4	-3	x	x	x
COc1ccccc1C(C)NC(=O)c1cc(=O)[nH]c2ccccc12 (stereo not drawn)	-2	13	1	-1	27	0
O=C(COC(=O)CNC(=O)c1ccc(Cl)c([N+](=O)[O-])c1)NCC1CCCO1 (stereo not drawn)	x	3	-4	x	x	x
O=[N+]([O-])c1cc([N+](=O)[O-])c(Oc2c(Cl)cccc2Cl)cc1NN1CCCCC1	2	17	-3	7	9	4.8*
CCOC(=O)CNC(=O)CSc1nc(C)cc(C)c1C#N	-2	10	-1	1	37*	-2
CC(C)C[C@@H](CO)N1CCN(Cc2ccc(Br)cc2)CCC1=O	-1	0	6	-15	29	-3
Clc1ccc(-c2csc(N3CCC(c4ccccc4)C3)n2)cc1 (stereo not drawn)	-1	8	4	2	4	-5
O=S(=O)(Cc1cc(N2CCOCC2)nc(-c2ccccn2)n1)c1ccccc1	2	-6	0	-8	22*	-7
COc1ccc(NC(=O)COC(=O)c2cc(OC)c(OC)c(OC)c2)c([N+](=O)[O-])c1	-1	14	-31	-11	x	-2
Cn1c2ccc(F)cc2c2nnc(SCCN3CCOCC3)nc21	7.8*	5	x	-2	2	-2
CCCc1cc(=O)oc2c3c(c(Cl)cc12)OCN(CCCO)C3	4	6	2	13	-15	10*
CCOC(=O)n1c(SCC(N)=O)nc2ccccc21	2	2	13	6	26*	-1
Cc1cc(C)c2cc(CN(CCN(C)C)C(=O)Nc3ccccc3Cl)c(=O)[nH]c2c1	-3	21	-13	2	28*	-1
CCOC(=O)C1CCCN(C(=O)c2cc3c(C)nc4ccccc4c3o2)C1 (stereo not drawn)	7.9*	6	4	-12	-7	-5
COc1ccc(NC(=O)N2CCc3ccccc3C2)c(OC)c1	-2	6	-4	25	14	-2
O=C(O)C(Cc1ccccc1)N1C(=O)c2cccc3cccc(c23)C1=O (stereo not drawn)	9.4*	19	-8	13	-12	-3
Cc1ccc2c(CSc3nnc(N)s3)cc(=O)oc2c1	-2	-21	x	-14	21	-3
Cc1cc(NC(=O)CSc2nnc(-c3ccco3)n2Cc2ccco2)no1	-5	-6	15	3	-15	-2
O=C(NCCN1C(=O)S/C(=C\c2ccc(Cl)c([N+](=O)[O-])c2)C1=O)C1=COCCO1	x	26	4	24	x	x
Cn1c(N)c(C(=O)COC(=O)c2ccnc3ccccc23)c(=O)n(C)c1=O	9.7*	4	-10	1	10	-5
Cc1ccc2c(=O)cc(C(=O)NCc3ccccc3)oc2c1C	1	11	5	-16	3	-2
COc1cccc2cc(C(=O)NCc3ccc(Cl)cc3)c(=O)oc12	-3	-6	-8	-7	37*	-4
Cc1oc2c(c1C(=O)NCc1cccnc1)C(=O)c1ccccc1C2=O	9.2*	40	-37	u	11	-1
COc1ccc(S(=O)(=O)Nc2cc3c(C(C)=O)c(C)oc3c3ccccc23)cc1	-3	14	-19	-26	34	-1
CCOP(=O)(O)c1ccccc1OCCOCCOc1ccccc1P(=O)(O)OCC	-2	13	-8	15	-12	-2
CCN(CC)CCCNC(=O)c1ccc2c(Cl)c3c(nc2c1)CCCC3	9.3*	7	81	2	-7	-3
